Mdm2-MdmX inh = inhibitors of human Mdm2-MdmX association, primary screen, cell-based, luminescence, split luciferase, SaOS-2, uHTS. Protein Mdm4 (Homo sapiens) + E3 ubiquitin-protein ligase Mdm2 (Homo sapiens), …. SaOS-2 split-luciferase Mdm2/MdmX complementation. inhibition, % at 8 µM. actives 3% (n = 330,000);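 active = inhibition of at least 50% at 8 µM in the primary screen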
Target sequence (O15151 whole entry, looked up): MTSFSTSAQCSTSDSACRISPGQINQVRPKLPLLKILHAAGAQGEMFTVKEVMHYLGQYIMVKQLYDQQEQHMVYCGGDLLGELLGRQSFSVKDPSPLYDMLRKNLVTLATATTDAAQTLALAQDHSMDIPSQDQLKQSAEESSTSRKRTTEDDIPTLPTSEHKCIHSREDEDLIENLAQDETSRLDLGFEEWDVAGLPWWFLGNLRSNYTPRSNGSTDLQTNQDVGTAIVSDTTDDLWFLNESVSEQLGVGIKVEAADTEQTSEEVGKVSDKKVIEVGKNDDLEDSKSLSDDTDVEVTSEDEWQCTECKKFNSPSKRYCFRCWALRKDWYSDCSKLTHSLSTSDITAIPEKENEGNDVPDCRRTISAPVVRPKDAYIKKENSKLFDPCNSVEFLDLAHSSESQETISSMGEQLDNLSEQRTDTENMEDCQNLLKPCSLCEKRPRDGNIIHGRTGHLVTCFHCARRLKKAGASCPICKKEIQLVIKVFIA
Target sequence (Q00987 whole entry, looked up): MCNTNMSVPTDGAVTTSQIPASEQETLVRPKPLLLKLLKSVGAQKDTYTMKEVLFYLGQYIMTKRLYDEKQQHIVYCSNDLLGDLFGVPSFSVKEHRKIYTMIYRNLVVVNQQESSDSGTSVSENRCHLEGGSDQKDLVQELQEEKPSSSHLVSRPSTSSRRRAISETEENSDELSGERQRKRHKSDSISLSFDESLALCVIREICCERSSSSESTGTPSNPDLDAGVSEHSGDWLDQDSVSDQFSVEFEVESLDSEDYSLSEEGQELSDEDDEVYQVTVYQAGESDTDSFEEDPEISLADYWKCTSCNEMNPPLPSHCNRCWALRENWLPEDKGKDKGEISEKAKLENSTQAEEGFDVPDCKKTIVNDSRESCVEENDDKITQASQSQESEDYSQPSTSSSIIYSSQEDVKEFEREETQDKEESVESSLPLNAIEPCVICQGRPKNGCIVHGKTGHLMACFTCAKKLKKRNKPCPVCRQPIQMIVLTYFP
L major viab = Leishmania major promastigote growth inhibition, primary screen; Leishmania major promastigotes, resazurin fluorescence viability; inhibition, % at 10 µM; actives 9% (n = 200,000); in the data active = inhibition above about 50%;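 note: promastigotes grown with compound for 44 hours at 28 °C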
CSC inhib = cancer stem cell viability inhibitors, primary screen, luminescence | cancer stem cell-like cells viability | inhibition, % at 7.5 µM | actives 1.1% (n = 300,000) | AID 2717, 2010; in the data active = inhibition above about 75%; tested in HMLE shEcad cells
SKKanGAS inh = S. pyogenes SKKanGAS growth inhibitors in kanamycin, primary screen, streptokinase expression inhibitor project, SKKanGAS strain, BacTiter-Glo luminescence. actives 1.3% (n = 300,000). 6 h. inhibition, % at 7.5 µM;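 active = mean replicate score, as percent of positive control median, at least 50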;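 note: strain carries kanamycin resistance gene driven by streptokinase promoter and grows in 40 µg/ml kanamycin; loss of luminescence reflects streptokinase promoter inhibition or plain growth inhibition; 0% = median of DMSO wells and 100% = positive control at its reference dose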
Beta cell apopt = inhibitors of cytokine-induced beta cell apoptosis, primary screen, luminescence. protection from apoptosis, % (concentration not given with the values). actives 0.8% (n = 300,000). INS-1E cytokine-induced death, ATP luminescence, 48 h; percent of positive-control rescue, neutral wells zero;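 active = Every replicate reaches about 75%, or at least half do and their mean reaches it too, limit read from the data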;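 note: 0% = cytokine-treated negative control wells and 100% = positive control rescue; higher means more ATP so stronger rescue from cytokine killing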
T cruzi inh = inhibitors of intracellular T. cruzi growth, primary screen, luminescence, NIH3T3 host cells. inhibition, % (no concentration beside the values). AID 1885, 2009. T. cruzi beta-gal in NIH3T3, 90 h. actives 1.4% (n = 300,000);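 active = mean inhibition across valid replicates above about 55%, limit read from the data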;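 note: signal also drops with host cell toxicity which is not excluded here; 0% = plate median of DMSO wells and 100% = zero luminescence signal; higher percent means less beta-gal luminescence so fewer parasites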
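Assay system: NIH/3T3 host cells with β-galactosidase reporter T. cruzi; input: 5,000 host fibroblasts per well; compound: single 50 nL compound addition per well in DMSO; timing: ≥90 h infection period, 3 h prior cell attachment; measured by: GalScreen β-gal luminescence, detergent lysis, 60 min; evaluation: percent inhibition of parasite-derived β-gal signal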
An asterisk follows results filed as active. Shown are actives, neighbours in structure and some others; about 9.4% of the full set was active somewhere.

Results for COc1ccc(/C=C/C(=O)NC(=S)NNC(=O)c2cccnc2)cc1OC ?
Mdm2-MdmX inh: 2; L major viab: 48; CSC inhib: -9; SKKanGAS inh: 19; Beta cell apopt: -4; T cruzi inh: 9

How did O=C(NCC1CCCN(Cc2nccs2)C1)c1cccc2ccccc12 (stereo not given) do in these assays?
Mdm2-MdmX inh: 15; CSC inhib: 2; SKKanGAS inh: 2; T cruzi inh: 5

How did CN(Cc1ccccc1F)c1nc(-c2cccs2)nc2ccccc12 do in these assays?
Mdm2-MdmX inh: 16; L major viab: 79*; SKKanGAS inh: 18; Beta cell apopt: 6; T cruzi inh: 23

What do the screens show for `O=C(COC(=O)c1cc(-c2ccccc2)nc2ccccc12)Nc1ccc2c(c1)OCO2`?
Mdm2-MdmX inh: 9; L major viab: 1; CSC inhib: -5; SKKanGAS inh: -8; Beta cell apopt: -1; T cruzi inh: -1

What do the screens show for `COc1ccccc1OCCSc1nnc(C)n1-c1ccccc1`?
Mdm2-MdmX inh: 10; L major viab: 73*; CSC inhib: -10; SKKanGAS inh: 7; Beta cell apopt: -1; T cruzi inh: 2

How did CCOC(=O)Cn1nnnc1CN(Cc1cccs1)Cc1cc2cc(C)ccc2[nH]c1=O do in these assays?
Mdm2-MdmX inh: 5; L major viab: 2; SKKanGAS inh: -2; Beta cell apopt: -2; T cruzi inh: 11

Results for Cc1ccc2c(CN3CCN(CCO)CC3)cc(=O)oc2c1C ?
Mdm2-MdmX inh: -3; L major viab: 55*; CSC inhib: -5; SKKanGAS inh: 5; Beta cell apopt: -5; T cruzi inh: 55*

Results for COc1cccc(-c2cc(C(F)(F)F)nc(N3CCC(C)CC3)n2)c1 ?
Mdm2-MdmX inh: -7; L major viab: 15; CSC inhib: 46; SKKanGAS inh: 68*; Beta cell apopt: 2; T cruzi inh: 17

How did COc1ccc(Br)c(C(=O)OCC(=O)NC2CCCCCC2)c1 do in these assays?
Mdm2-MdmX inh: 4; CSC inhib: -12; Beta cell apopt: 2

What do the screens show for `NC(=O)CC(NC(=O)c1ccc(Br)cc1)c1ccc(N2CCCCCCC2)c([N+](=O)[O-])c1` (stereo not given)?
Mdm2-MdmX inh: 18; CSC inhib: 131*; SKKanGAS inh: 46; Beta cell apopt: 1; T cruzi inh: 21

How did Cc1cc(N2CCCCC2)nc2ccccc12 do in these assays?
Mdm2-MdmX inh: -6; L major viab: 19; CSC inhib: 8; SKKanGAS inh: -6; Beta cell apopt: 5; T cruzi inh: -3

How did Cc1ccccc1OCC(=O)N/N=C1\SCC(=O)N1Cc1ccccc1 do in these assays?
Mdm2-MdmX inh: 13; L major viab: 25; CSC inhib: -8; SKKanGAS inh: 13; Beta cell apopt: -7; T cruzi inh: -5

Results for COc1ccc(Cn2c(O)c(C=Nc3ccc(C)cc3)c3ccccc3c2=O)cc1 ?
Mdm2-MdmX inh: 0; L major viab: 92*; CSC inhib: 20; SKKanGAS inh: -1; Beta cell apopt: 7; T cruzi inh: 28

Results for O=C(NC1CC(=O)N(c2cccc(F)c2)C1)N1CCN(C(=O)c2ccco2)CC1 (stereo not given) ?
Mdm2-MdmX inh: 1; CSC inhib: -3; SKKanGAS inh: -2; Beta cell apopt: 2; T cruzi inh: -4

How did Cc1ccc(S(=O)(=O)N(C(=O)c2ccncc2)c2ccc(OC(=O)c3ccncc3)c3ccccc23)c(C)c1 do in these assays?
Mdm2-MdmX inh: 32; L major viab: 98*; CSC inhib: 18; SKKanGAS inh: 4; Beta cell apopt: -29

What do the screens show for `CCCn1c(SCC(=O)N2c3ccccc3Sc3ccccc32)nc2c1c(=O)n(C)c(=O)n2C`?
Mdm2-MdmX inh: 24; L major viab: 62*; CSC inhib: -7; SKKanGAS inh: 7; Beta cell apopt: 7; T cruzi inh: 44

How did O=C(N/N=C/c1ccc([N+](=O)[O-])o1)c1ccc(O)cc1 do in these assays?
L major viab: 100*; CSC inhib: -18; SKKanGAS inh: 27; Beta cell apopt: 100*; T cruzi inh: 44

Results for Cc1cc(NC(=O)CCC(=O)N(Cc2cccs2)C(C(=O)NC2CCCC2)c2cccnc2)no1 (stereo not given) ?
Mdm2-MdmX inh: -2; L major viab: -5; CSC inhib: -7; SKKanGAS inh: 3; Beta cell apopt: 1; T cruzi inh: 1

What do the screens show for `O=C(C1CCN(S(=O)(=O)c2cccc3nsnc23)CC1)N1CCCc2ccccc21`?
Mdm2-MdmX inh: 6; L major viab: 8; CSC inhib: -3; SKKanGAS inh: 15; Beta cell apopt: -12; T cruzi inh: 6

Results for CN1CCc2c(sc3c2C(=O)NC(c2ccc(-c4cccc(Cl)c4)o2)N3)C1 (stereo not given) ?
Mdm2-MdmX inh: 5; L major viab: 68*; CSC inhib: 14; SKKanGAS inh: -1; Beta cell apopt: -1; T cruzi inh: -4

How did COc1ccc(CN2CCC(CO)(Cc3ccccc3C(F)(F)F)CC2)c(F)c1 do in these assays?
Mdm2-MdmX inh: 24; L major viab: 77*; CSC inhib: 15; SKKanGAS inh: -10; Beta cell apopt: 5; T cruzi inh: 3

How did N#C/C(=C\c1c(F)cccc1Cl)c1nn(-c2ccccc2)c(-n2cccc2)c1C#N do in these assays?
Mdm2-MdmX inh: 12; CSC inhib: 94*; SKKanGAS inh: 9; Beta cell apopt: 45; T cruzi inh: 41

What do the screens show for `CCCc1cc(C(=O)NC2CCCN(Cc3ccccc3F)C2)no1` (stereo not given)?
Mdm2-MdmX inh: -3; CSC inhib: 2; SKKanGAS inh: -5; Beta cell apopt: -1; T cruzi inh: 14

What do the screens show for `COc1ccc(OC)c(S(=O)(=O)NCCc2csc(-c3cccnc3)n2)c1`?
Mdm2-MdmX inh: 11; CSC inhib: -23; SKKanGAS inh: 12; Beta cell apopt: -11; T cruzi inh: 4

How did O=C1Nc2ccccc2/C1=C\C(=O)c1ccccc1 do in these assays?
Mdm2-MdmX inh: 37; CSC inhib: 15; SKKanGAS inh: -2; Beta cell apopt: -4; T cruzi inh: -12

What do the screens show for `COc1ccc(-c2cc(C(F)(F)F)nc(SCC(=O)NCc3cccs3)n2)cc1OC`?
Mdm2-MdmX inh: -3; L major viab: 9; CSC inhib: -1; SKKanGAS inh: 11; Beta cell apopt: 1; T cruzi inh: 24

How did C#CC[N+]1(CC#Cc2ccccc2)CCCCC1 do in these assays?
Mdm2-MdmX inh: 11; L major viab: -1; CSC inhib: -10; SKKanGAS inh: -1; Beta cell apopt: -1; T cruzi inh: -11

Results for C/C(=N\Nc1ccc([N+](=O)[O-])cc1)c1ccc(C#N)cc1 ?
Mdm2-MdmX inh: -2; CSC inhib: 0; SKKanGAS inh: 1; Beta cell apopt: 3; T cruzi inh: -1

How did Cc1nn(C)c(Cl)c1CN1CCCC(C(=O)Nc2ccc(-c3cscn3)cc2)C1 (stereo not given) do in these assays?
Mdm2-MdmX inh: 11; CSC inhib: -4; SKKanGAS inh: 50*; Beta cell apopt: -8; T cruzi inh: 15

Compound activity (PubChem BioAssay)
